Bioassay records (PubChem BioAssay)
This is a sample that favours compounds with a hit; in the whole collection about 3.5% have one here.
RGS4 block = inhibitors of human RGS4; P49798; HEK293 M3R/RGS4 inducible, Fluo-4 calcium flux; active compounds read high; triggered by carbachol at its EC20; B-score at 10 µM; 0.45% of 310,000 active;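 active = B-score, a plate-corrected calcium signal, over three deviations above library mean, with baseline fluorescence within five deviations of library mean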;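 note: RGS4 expression induced by doxycycline in cells with stable M3 receptor; B-score is computed from the integrated fluorescence ratio over baseline after carbachol; higher B-score means a larger calcium signal and so more RGS4 inhibition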
Target sequence (P49798 whole entry, looked up): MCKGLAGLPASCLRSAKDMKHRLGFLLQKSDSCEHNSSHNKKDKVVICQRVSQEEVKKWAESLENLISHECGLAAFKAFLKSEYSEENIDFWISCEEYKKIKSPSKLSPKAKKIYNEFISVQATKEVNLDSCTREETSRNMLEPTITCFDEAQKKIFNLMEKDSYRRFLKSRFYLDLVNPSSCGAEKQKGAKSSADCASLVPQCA
MrgX1 ag = human MrgX1 receptor agonism, primary screen; B-score at 10 µM; Q96LB2; MrgX1-HEK293 cells, Fluo-4 calcium fluorescence, agonist mode; active compounds read high; AID 588627; 0.44% of 310,000 active;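 active = calcium response B-score plate-corrected fluorescence ratio at least 3 library SD, with starting fluorescence B-score inside 5 SD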
Target sequence (Q96LB2 whole entry, looked up): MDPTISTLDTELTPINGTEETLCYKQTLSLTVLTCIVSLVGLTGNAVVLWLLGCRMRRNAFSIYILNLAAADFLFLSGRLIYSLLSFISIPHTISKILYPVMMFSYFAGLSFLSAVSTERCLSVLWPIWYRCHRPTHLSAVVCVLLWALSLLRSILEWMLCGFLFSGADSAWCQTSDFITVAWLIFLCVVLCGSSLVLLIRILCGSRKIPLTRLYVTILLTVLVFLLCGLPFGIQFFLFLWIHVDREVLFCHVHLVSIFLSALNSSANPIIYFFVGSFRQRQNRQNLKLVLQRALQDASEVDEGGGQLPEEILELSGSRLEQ
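Material: MrgX1-expressing HEK293 cells / Dosing: compound as first of three additions / Incubation: overnight seeding, then 1 h dark dye loading / Signal: Fluo-4 NW calcium fluorescence / Evaluation: B-scored fluorescence response ratio / Benchmarks: positive and negative control wells on each plate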
RGS4 act = potentiators or activators of RGS4 | HEK293 M3R/inducible RGS4, carbachol calcium flux Fluo4; active compounds read low | B-score at 10 µM | 0.92% of 310,000 active | AID 463111;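 active = B-score of the integrated calcium signal more than 4 SD below the library mean, with starting fluorescence not abnormally high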;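 note: negative B-score means reduced calcium response which marks RGS4 activation or potentiation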
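Material: M3R-expressing HEK293 line, RGS4 induced by doxycycline | Schedule: Overnight RGS4 induction, 30 min dye load 37 °C, 20 min compound RT | Measured by: Fluo4 fluorescence kinetic imaging of calcium | Read-out: Integrated calcium ratio converted to B score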
MrgX1 antagonist = blocks BAM8-22 activation of human MrgX1 receptor; Q96LB2; MRGX1-HEK293 calcium flux, Fluo-4, BAM8-22 antagonism; active compounds read low; AID 588676; B-score at 10 µM; 1.3% of 310,000 active;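 active = calcium-response B-score plate-corrected more than 3 library SD below zero, starting fluorescence within 5 deviations, no agonist response on first addition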;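 note: peak minus trough fluorescence over baseline after final BAM8-22 challenge near maximal dose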
MrgX1 PAM = allosterically activates human MrgX1 receptor signaling. Q96LB2. MrgX1-HEK293, Fluo-4 calcium flux, FDSS; active compounds read high. B-score at 10 µM. 0.63% of 310,000 active;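 active = plate-corrected calcium response at least 3 library SD above typical, normal starting fluorescence, not activating the receptor alone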;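 note: compound read alongside a low EC10 to EC30 dose of BAM8-22 agonist; peak minus trough fluorescence over baseline measured at the second addition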
Hits are given with their value; - = inactive; . = no result shown.

SMILES | RGS4 block | MrgX1 ag | RGS4 act | MrgX1 antagonist | MrgX1 PAM
CCCCn1c(C(C)NC(=O)CC)nc2ccccc21 (centres undefined) | - | - | - | - | -
O=C(Cc1ccc(F)cc1)N1CCC(CC2CC(c3ccc(Cl)cc3)=NO2)(C(=O)NCC2CCCCC2)CC1 (centres undefined) | - | - | - | - | -
O=C(CC1SC(=Nc2ccccc2)N(CCCO)C1=O)Nc1ccc(Cl)cc1 (centres undefined) | - | - | -9.1 | -4.6 | -
CC(CN(C)C)CN1c2ccccc2CCc2ccccc21 (centres undefined) | - | - | - | -4.9 | -
Cc1ccc(S(=O)(=O)NNC(=O)NC23CC4CC(CC(C4)C2)C3)cc1 | - | 28 | - | - | -
CC(=O)Nc1c(C(=O)O)oc2ccc(Cl)cc12 | - | - | - | - | -
CCCC(=O)Nc1ccc(Cl)c(NC(=O)c2cccnc2)c1 | - | - | - | - | -
N#Cc1nc(-c2ccccc2F)oc1NCCc1ccccn1 | - | - | - | - | -
COc1nc(Nc2cccc(F)c2)nc(OC)n1 | - | - | - | - | -
COCCN(C(=O)C1=COCCO1)c1c(N)n(Cc2ccccc2)c(=O)[nH]c1=O | - | - | - | - | -
Cc1cccn2c(=O)c(/C=C(\C#N)C(N)=O)c(N3CCN(Cc4ccc5c(c4)OCO5)CC3)nc12 | - | - | -8.46 | - | -
O=C(Nc1ccc2oc(-c3ccc(Cl)c(Cl)c3)nc2c1)c1ncn[nH]1 | - | - | - | - | -
Cc1cc(OCC(=O)NCC(c2cccs2)N2CCOCC2)ccc1C(C)C (centres undefined) | - | - | - | - | -
CCCn1c(N2CCN(Cc3ccc(Cl)cc3)CC2)nc2ccccc21 | - | 30 | - | - | -
CCCc1cc(C(=O)N2CCN(C(c3ccccc3)c3ccccc3)CC2)no1 | - | - | -7.4 | - | -
CCCOc1cc(N(CC)CC)ccc1/C=C(/C#N)c1nc2ccc(C)cc2[nH]1 | - | - | - | - | 12
S=C(Nc1cccc(Cl)c1)Nc1ccccc1Oc1ccccc1 | - | - | - | -5.83 | -
CN(C(=O)COC(=O)c1cccc(S(=O)(=O)N2CCOCC2)c1)C1CCS(=O)(=O)C1 (centres undefined) | - | - | - | -5.4 | -
CCOC(=O)c1ccc(N2C(=O)C=C(N3CCOCC3)C2=O)cc1 | - | - | - | - | -
O=C(CSCc1c(Cl)cccc1Cl)Nc1ccc2c(c1)OCO2 | - | - | -7.55 | - | -
O=C(Nc1cc(C(F)(F)F)ccc1Cl)c1ccncc1 | - | - | - | - | -
CCOc1ccc(CCNC(=O)COC(=O)c2ccc(OC(C)C)cc2)cc1OCC | - | - | - | -4.8 | -
O=C(CCCn1cnc([N+](=O)[O-])n1)Nc1ccc(Cl)cc1Cl | - | - | - | -9.1 | -
CCN(C(=O)c1ccc(S(=O)(=O)N2CCCCC2)cc1)C1CCS(=O)(=O)C1 (centres undefined) | - | - | - | - | -
CCc1nc2ccccc2c(=O)n1NC(=O)c1c(O)c2ccccc2n(CC)c1=O | - | - | - | - | 12
SMILES | RGS4 block | MrgX1 ag | RGS4 act | MrgX1 antagonist | MrgX1 PAM
COc1ccc(C)cc1Nc1n[n+](-c2ccccc2)c(-c2ccc(N(C)C)cc2)s1 | - | 34 | - | - | -
CCOP(=O)(OCC)c1nc(-c2ccc(Br)cc2)oc1N1CCCCC1 | - | - | - | - | -
Cc1nn(-c2cc(C(F)(F)F)ccc2Cl)c2nc(C(Cl)(Cl)Cl)[nH]c(=O)c12 | - | 43 | - | - | -
CCOC(=O)C1=C(C)OC(N)=C(C#N)C1c1c(C)nn(-c2ccc(C)cc2)c1Cl (centres undefined) | - | . | - | . | .
CCCC[N+](C)(C)CCC(=O)NC(C)(C)CS(=O)(=O)[O-] | - | - | - | - | -
O=C(O)c1ccc(CSc2nnc(-c3ccco3)n2-c2ccccc2)cc1 | - | - | - | - | -
CC(C)(C)c1ccc(-n2ncc3c2CCCC3NC(=O)CCN2CCCCC2=O)cc1 (centres undefined) | - | - | - | - | -
Cc1ccc(-n2c(=O)[nH]c3c(C(N)=O)nc(-c4ccc(C)o4)nc32)cc1 | - | - | - | - | -
COc1ccc(NC(=O)c2ccc(NC(=O)c3ccco3)cc2)c(OC)c1 | - | - | - | - | -
CCNc1nc(Oc2c(Cl)cccc2Cl)cc(C(F)(F)F)n1 | - | - | - | - | -
FC(F)Sc1ccc(NC(=S)NCC2CCCCC2)cc1 | - | - | - | -5.12 | -
Fc1ccc(NC(=S)Nc2ccc(F)c(Cl)c2)cc1Cl | - | - | - | -4.79 | -
CCOC(=O)c1ccc(NC(=O)CCc2nc(-c3ccc(C)cc3)no2)cc1 | - | - | - | - | -
O=c1oc2ccccc2cc1-c1cn2ccccc2n1 | - | 27 | - | - | -
O=c1cc(-c2ccccc2)c2ccc(O)c(CN3CCCCC3)c2o1 | - | - | - | - | -
CCOc1ccc(C=O)cc1CN1CCCCC1 | - | - | - | -5.8 | -
CCCCCOc1ccc(NC(=O)C(=O)NCC2CCCN2CC)cc1 (centres undefined) | - | - | - | -7 | -
Cc1c(C(=O)N2CCN(c3ccccc3)CC2)sc2ncnc(N3CCC(C)CC3)c12 | - | - | - | - | -
CC[N+](C)(CC)CCC/C(=N/O)C(O)(c1ccccc1)c1ccccc1 | - | - | -9.7 | - | -
CC(C)CC(O)(c1ccccc1)C(CN1CCOCC1)c1ccccc1 (centres undefined) | - | - | - | - | -
O=C(NC1CC2CCCC(C1)N2C(=S)Nc1ccc(Cl)cc1)C1CC1 (centres undefined) | - | - | -7 | - | -
CCc1ccc(-c2nc(CSCC(=O)N3CCN(c4ccccn4)CC3)c(C)o2)cc1 | - | - | - | -7.1 | -
Cc1ccc(S(N)(=O)=O)cc1NC(=O)C1CC2CCC1C2 (centres undefined) | - | - | - | - | -
O=C(O)CSCC(=O)N(Cc1ccccc1)c1nc(-c2ccccc2)c(-c2ccccc2)s1 | - | - | - | -4.7 | -
Cc1cc2[nH]c3c(c[n+](C)c4ccccc34)c2cc1C | - | - | -7.1 | - | -
SMILES | RGS4 block | MrgX1 ag | RGS4 act | MrgX1 antagonist | MrgX1 PAM
Cc1ccc(OC(=O)C2c3ccccc3Oc3ccccc32)cc1C | - | - | -7.76 | - | -
Cc1ccc(S(=O)(=O)C(C)C(=O)NCCS(=O)(=O)c2ccc(Cl)cc2)cc1 (centres undefined) | - | - | - | - | -
O=C(Nc1cccc(S(=O)(=O)N2CCOCC2)c1)c1ccc2c(=O)n3c(nc2c1)CCCCC3 | - | - | -7.34 | - | -
O=C(N/N=C/c1c(O)ccc2ccccc12)c1ccc(CO)nc1 | - | - | - | - | -
Cc1ccc(S(=O)(=O)N/N=C2/CC(c3ccccc3)Oc3ccccc32)cc1[N+](=O)[O-] (centres undefined) | - | - | - | - | -
CCCC(CCC(=O)NC1CCCCC1)C(=O)O (centres undefined) | - | - | - | - | -
COc1ccc(-c2nc3ccccc3nc2-c2ccccc2)cc1OC | - | - | - | - | -
COc1ccc(/C=C2\N=C3CCCCCN3C2=O)cc1OC | - | - | - | -4.68 | -
